# Measurements reported in ChEMBL document CHEMBL5724801, “EUbOPEN Chemogenomics Library - Multiplex” (2024).
# “And” between values parts separate entries of the source, which are not always exact repeats. Identical values can stand only once.
# Test system: Fibroblast
# Test: Multiplex assay against human fibroblast
# Assay type: toxicity, cell-based
# Procedure, shortened: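 Compound was added to live cells that had been stained at seeding with Hoechst33342, BioTracker Green Microtubule Cytoskeleton Dye, MitoTracker Red and Annexin V Alexa Fluor 680, and imaging followed on a CQ1 microscope at 37°C and 5% CO2. CellPathfinder machine-learning gating divided cells into Hoechst high-intensity objects or normal cells, normal cells into healthy, pyknosed or fragmented nuclei, and pyknosed cells into mitotic or apoptotic. Tubulin, mitochondrial-mass and membrane-permeability phenotypes are per cents of healthy-nucleus cells.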
# [1] = 12 h, 1 µM, compound concentration 1 uM
# [2] = 12 h, 10 µM, compound concentration 10 uM
# [3] = 24 h, 1 µM, compound concentration 1 uM
# [4] = 24 h, 10 µM, compound concentration 10 uM
# [5] = 48 h, 1 µM, compound concentration 1 uM
# [6] = 48 h, 10 µM, compound concentration 10 uM
structure (smiles),measurement,setting,value
O=C(Nc1c[nH]nc1-c1nc2cc(CN3CCOCC3)ccc2[nH]1)NC1CC1 [AT-9283],Population Apoptotic (%),[1],20% and 16.13%
same,Population Fragmented Nuclei (%),[1],9.94% and 5.09%
same,Population Healthy Nuclei (%),[1],62.43% and 80.56%
same,Population Hoechst High Intensity Objects (%),[1],0%
same,Population Membrane Permeable-Phenotype (%),[1],3.54% and 0.57%
same,Population Mitochondria Different-Phenotype (%),[1],14.16% and 13.22%
same,Population Mitotic Cells (%),[1],80% and 83.87%
same,Population Normal (%),[1],100%
same,Population Pyknosed Nuclei (%),[1],27.62% and 14.35%
same,Population Tubulin-Different-Phenotype (%),[1],24.78% and 24.71%
same,Total Cell Count,[1],181 and 216
same,Population Apoptotic (%),[2],30% and 36.21%
same,Population Fragmented Nuclei (%),[2],25% and 12.87%
same,Population Healthy Nuclei (%),[2],54.59% and 65.81%
same,Population Hoechst High Intensity Objects (%),[2],0%
same,Population Membrane Permeable-Phenotype (%),[2],19.63% and 13.41%
same,Population Mitochondria Different-Phenotype (%),[2],14.02% and 18.44%
same,Population Mitotic Cells (%),[2],70% and 63.79%
same,Population Normal (%),[2],100%
same,Population Pyknosed Nuclei (%),[2],20.41% and 21.32%
same,Population Tubulin-Different-Phenotype (%),[2],36.45% and 41.34%
same,Total Cell Count,[2],196 and 272
same,Population Apoptotic (%),[3],8.33% and 17.86%
same,Population Fragmented Nuclei (%),[3],12.64% and 5.88%
same,Population Healthy Nuclei (%),[3],67.58% and 68.78%
same,Population Hoechst High Intensity Objects (%),[3],0%
same,Population Membrane Permeable-Phenotype (%),[3],6.5% and 2.63%
same,Population Mitochondria Different-Phenotype (%),[3],13.01% and 9.87%
same,Population Mitotic Cells (%),[3],91.67% and 82.14%
same,Population Normal (%),[3],100%
same,Population Pyknosed Nuclei (%),[3],19.78% and 25.34%
same,Population Tubulin-Different-Phenotype (%),[3],28.46% and 22.37%
same,Total Cell Count,[3],182 and 221
same,Population Apoptotic (%),[4],38.98% and 73.44%
same,Population Fragmented Nuclei (%),[4],21.08% and 15.35%
same,Population Healthy Nuclei (%),[4],43.37% and 56.58%
same,Population Hoechst High Intensity Objects (%),[4],0%
same,Population Membrane Permeable-Phenotype (%),[4],23.61% and 16.28%
same,Population Mitochondria Different-Phenotype (%),[4],16.67% and 18.6%
same,Population Mitotic Cells (%),[4],61.02% and 26.56%
same,Population Normal (%),[4],100%
same,Population Pyknosed Nuclei (%),[4],35.54% and 28.07%
same,Population Tubulin-Different-Phenotype (%),[4],38.89% and 57.36%
same,Total Cell Count,[4],166 and 228
same,Population Apoptotic (%),[5],41.3% and 71.67%
same,Population Fragmented Nuclei (%),[5],16.56% and 16.58%
same,Population Healthy Nuclei (%),[5],54.14% and 51.34%
same,Population Hoechst High Intensity Objects (%),[5],0%
same,Population Membrane Permeable-Phenotype (%),[5],3.53% and 9.38%
same,Population Mitochondria Different-Phenotype (%),[5],11.76% and 7.29%
same,Population Mitotic Cells (%),[5],58.7% and 28.33%
same,Population Normal (%),[5],100%
same,Population Pyknosed Nuclei (%),[5],29.3% and 32.09%
same,Population Tubulin-Different-Phenotype (%),[5],23.53% and 35.42%
same,Total Cell Count,[5],157 and 187
same,Population Apoptotic (%),[6],43.48% and 91.01%
same,Population Fragmented Nuclei (%),[6],26.71% and 24.14%
same,Population Healthy Nuclei (%),[6],44.72% and 32.02%
same,Population Hoechst High Intensity Objects (%),[6],0%
same,Population Membrane Permeable-Phenotype (%),[6],12.5% and 29.23%
same,Population Mitochondria Different-Phenotype (%),[6],18.06% and 23.08%
same,Population Normal (%),[6],100%
same,Population Pyknosed Nuclei (%),[6],28.57% and 43.84%
same,Population Tubulin-Different-Phenotype (%),[6],27.78% and 72.31%
same,Total Cell Count,[6],161 and 203
